These results are taken from publication PMC11809490 (RSC Advances, 2025).

Data set [1] deals with C4-2 cells. Nature of the data set: Clonogenic assay. Type of data set: cell-based, human. The settings on record: 10 μM or 20 μM, 10 days. In short, it runs like this: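 1000 C4-2 cells plated per well and exposed to test compound at 10 or 20 μM. […] Incubated 10–12 days, washed with PBS and fixed in cold methanol:acetic acid (3:1) for 5–10 min. Colonies photographed for number and size. Run in duplicate.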

In a further data set the test system is PC3. Nature of the data set: MTT assay, cytotoxicity. Type of data set: cell-based, human. The settings on record: Homo sapiens, PC-3, 48 h, read-out: IC50 PC3. In short, it runs like this:
(§1)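 Cells in medium with 10% FBS, streptomycin and penicillin; 5000 cells per well. After 12 h, test compounds added at 0.1–40 μM, with 0.1% DMSO as vehicle, for 48 h. Then serum-free medium and MTT (5 mg mL−1) at 4:1 for 4 h at 37 °C. Formazan dissolved in DMSO, absorbance at 570 nm, normalized to DMSO control. IC50 from sigmoidal variable-slope nonlinear regression.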
On the technique in general: Tetrazolium assays rely on reduction of a dye to a coloured formazan, in cell work by metabolically active cells.

Data set [2] concerns C4-2 cells. Nature of the data set: Acridine orange/ethidium bromide assay. Type of data set: cell-based, human. The settings on record: 10 and 20 μM, 48 h. In short, it runs like this: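 C4-2 cells (0.25 × 10^5) seeded on 12 mm coverslips for 12 h, then given DMSO or test compound (10 and 20 μM) for 48 h. After PBS wash, stained with AO (100 μg mL−1) plus EB (100 μg mL−1) in PBS for 20 min. Washed and imaged by fluorescence microscopy: FITC channel for green (AO, all cells), TRITC for red (EB, dead cells).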

In a further data set the test system is tubulin in C4-2 cells. Nature of the data set: Tubulin immunofluorescence. Type of data set: cell-based, human. The settings on record: 10 μM and 20 μM, 48 h. The procedure, abridged: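 Fixed and permeabilized with ice-cold methanol. Blocked 1 h in 2% BSA/1% Triton X-100 in PBS. Tubulin antibody overnight at 4 °C, then FITC goat anti-mouse secondary 3 h in the dark. Imaged in FITC and DAPI channels.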

Data set [3] relates to C4-2 cells. Nature of the data set: JC-1 staining, mitochondrial depolarization. Type of data set: cell-based, human. The settings on record: 10 μM or 20 μM, 48 h. The procedure, abridged:
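C4-2 cells (0.25 × 10^5) on 12 mm coverslips, seeded 12 h, then exposed to DMSO or test compound (10 or 20 μM) for 48 h. After PBS wash, incubated with JC-1 (2 μM) in PBS for 20 min. Imaged in FITC and TRITC channels: orange aggregates mark polarized mitochondria, green marks depolarized.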

For a further data set, the system named is p-53 and c-jun. Nature of the data set: Level of p-53 and c-jun. The class given is cell-based.
For a further data set, the system named is HEK293. Nature of the data set: MTT assay, cytotoxicity to normal cells. The class given is cell-based, human. In short, it runs like this: as §1
The subject of data set [4] is prostate, breast, epithelial cancer cells. Nature of the data set: MTT assay, all tested cancer cell lines together. Type of data set: cell-based, human. In short, it runs like this: as §1
The next data set concerns MCF7. Nature of the data set: MTT assay, cytotoxicity. The class given is cell-based, human. The settings on record: Homo sapiens, MCF7, 48 h, read-out: IC50 MCF7. The procedure, abridged:
as §1

Data set [5] has as its system C4-2 cells. Nature of the data set: Intracellular ROS levels, H2DCFDA staining. Type of data set: cell-based, human. The settings on record: 10 μM and 20 μM, 48 h. In short, it runs like this:
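C4-2 cells on coverslips got DMSO, test compound or H2O2 (10 μM) for 48 h. The figure legend gives test compound at 10 and 20 μM. Cells washed with PBS and loaded with H2DCFDA (2 μM final) in PBS, 40 min at 37 °C. Green signal imaged in FITC channel and expressed relative to DMSO. Three independent replicates; Student's t-test.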

A further data set has as its system 22Rv1. Nature of the data set: MTT assay, cytotoxicity. The settings on record: Homo sapiens, 22Rv1, 48 h, read-out: IC50 22Rv1. The class given is cell-based, human. In short, it runs like this: as §1
The subject of the next data set is C4-2. Nature of the data set: MTT assay, cytotoxicity. Type of data set: cell-based, human.
A further data set deals with HCT-8. The settings on record: cited from earlier work.
In a further data set the test system is P388. The settings on record: cited from earlier work.
The subject of another data set is A-549. The settings on record: cited from earlier work.
A further data set has as its system MDA-MB-231. The settings on record: cited from earlier work.

Converted amounts (≈) assume the structure as drawn. “Also recorded” adds a separate entry of the source. Where two headings read alike, the source gives them in different places.

For the compound `CCCOc1ccc2[nH]cc(C(=O)C(C#N)=Cc3cn(CC)c4ccccc34)c2c1` [21j, 3-(1-Ethyl-1H-indol-3-yl)-2-(5-propoxy-1H-indole-3-carbonyl)acrylonitrile], in the data set on C4-2 cells [1], the “number and size of colonies” value was “significantly inhibited the number and size of colonies; also recorded: inhibits colony formation”. For the same compound, the half-maximal inhibitory concentration (IC50) in the data set with PC3 was 5.6 µM; in the data set with HEK293 (Homo sapiens, HEK293, 48 h, read-out: IC50 HEK293), more than 40 µM; in the data set on MCF7, 1200 nM; in the data set with 22Rv1 it was 2900 nM; in the data set on C4-2 (Homo sapiens, C4-2, 48 h, read-out: IC50 C4-2, MTT, 48 h treatment, 0.1-40 μM), 900 nM; with C4-2 (read-out: IC50 C4-2, MTT, 48 h treatment, 0.1-40 μM), 980 nM. The “cell death / apoptosis by AO-EB staining” value with C4-2 cells [2] is reported as “robust cell death; also recorded: induced substantial apoptosis”. The “tubulin assembly (β-tubulin antibody staining)” value with tubulin in C4-2 cells is listed as “significant loss of tubulin assembly; also recorded: increases tubulin depolymerization”. Moreover, the “mitochondrial depolarization (JC-1)” value with C4-2 cells [3] is on record as “induced significant mitochondrial depolarization; also recorded: induces mitochondrial depolarization”. In the data set with p-53 and c-jun, the “level of p-53 and c-jun” value was “upregulate the level of p-53 and c-jun”. Besides, the “cytotoxicity to normal HEK293 cells, in words” value in the data set with HEK293 is reported as “no notable impact”. In addition, the “cytotoxicity against the tested cancer cells, in words (SAR)” value in data set [4] was “significantly enhanced cytotoxicity; also recorded: most effective compound across all cancer cell lines tested”. Moreover, the “ROS levels (DCFDA)” value in the data set with C4-2 cells [5] is reported as “robust increase in ROS levels; also recorded: raises the levels of ROS”.
Consider `CN1C[C@@H](c2c[nH]c3cc(Br)ccc23)N(C)C[C@@H]1c1c[nH]c2cc(Br)ccc12` [Dragmacidin B], for which, in the data set on HCT-8, the “IC50 HCT-8” value was 1 to 10 µg/mL. Also, the “IC50 P388” value with P388 was 15 µg/mL (≈ 29.9 µM). Also, in the data set on A-549, the “IC50 A-549” value was 1 to 10 µg/mL. Further, the “IC50 MDA-MB-231” value in the data set on MDA-MB-231 is 1 to 10 µg/mL.

By IC50 is commonly meant the midpoint of a concentration-inhibition curve.
